Reference: ChEMBL document CHEMBL4321820, “Identification and Optimization of Mechanism-Based Fluoroallylamine Inhibitors of Lysyl Oxidase-like 2/3” (J Med Chem, 2019)

Experiments:
Mus musculus = experiment: Effect on plasma ALT level in CCl4-induced BALB/c mouse model of liver fibrosis at 15 mg/kg, po administered once daily for 6 weeks; assay type: ADME, organism-based; conditions: in vivo, 1008 h
In short: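 CCl4 liver fibrosis in female BALB/c mice: CCl4 i.p. (1 mL/kg 25% in olive oil) twice weekly for 6 weeks, sacrifice 48 h after final injection. Oral once-daily dosing weeks 1-6 or weeks 4-6; imatinib 50 mg/kg daily weeks 1-6. ALT and AST measured in plasma.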

Lysyl oxidase homolog 2 [1] = target: T1, Lysyl oxidase homolog 2 (Homo sapiens, UniProt Q9Y4K0); experiment: Inhibition of recombinant human LOXL2 assessed as inhibition of collagen cross linking compound replenishment for 5 days and measured on day 7 by UPLC-ESI-MS/MS analysis
T1 sequence (Q9Y4K0 whole entry): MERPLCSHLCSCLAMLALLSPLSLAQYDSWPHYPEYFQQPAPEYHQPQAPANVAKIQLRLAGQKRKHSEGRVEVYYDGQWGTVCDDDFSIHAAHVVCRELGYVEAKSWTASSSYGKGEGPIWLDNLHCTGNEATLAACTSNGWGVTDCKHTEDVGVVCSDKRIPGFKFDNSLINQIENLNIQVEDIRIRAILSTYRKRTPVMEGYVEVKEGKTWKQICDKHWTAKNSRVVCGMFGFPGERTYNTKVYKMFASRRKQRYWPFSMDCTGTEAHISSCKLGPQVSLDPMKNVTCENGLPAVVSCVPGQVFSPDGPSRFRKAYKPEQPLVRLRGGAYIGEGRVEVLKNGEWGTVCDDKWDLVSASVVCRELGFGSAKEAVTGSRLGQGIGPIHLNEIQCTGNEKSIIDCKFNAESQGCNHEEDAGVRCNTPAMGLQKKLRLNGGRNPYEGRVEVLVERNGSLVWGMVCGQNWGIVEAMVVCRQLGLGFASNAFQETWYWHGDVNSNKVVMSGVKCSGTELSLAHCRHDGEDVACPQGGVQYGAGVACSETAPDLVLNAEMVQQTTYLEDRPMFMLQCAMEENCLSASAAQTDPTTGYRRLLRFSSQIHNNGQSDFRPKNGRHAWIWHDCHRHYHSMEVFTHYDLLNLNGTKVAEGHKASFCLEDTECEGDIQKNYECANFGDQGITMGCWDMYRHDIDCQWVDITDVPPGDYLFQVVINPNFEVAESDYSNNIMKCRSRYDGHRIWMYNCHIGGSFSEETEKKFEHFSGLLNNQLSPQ

Protein-lysine 6-oxidase = target: T2, Protein-lysine 6-oxidase (Homo sapiens, UniProt P28300); experiment: Inhibition of LOX in human IMR90 cells using putrescine as substrate preincubated with enzyme for 30 mins followed by substrate addition and measured every 2.5 mins for 30 mins by Amplex-Red oxidation assay; assay type: cell-based
T2 sequence (P28300 whole entry): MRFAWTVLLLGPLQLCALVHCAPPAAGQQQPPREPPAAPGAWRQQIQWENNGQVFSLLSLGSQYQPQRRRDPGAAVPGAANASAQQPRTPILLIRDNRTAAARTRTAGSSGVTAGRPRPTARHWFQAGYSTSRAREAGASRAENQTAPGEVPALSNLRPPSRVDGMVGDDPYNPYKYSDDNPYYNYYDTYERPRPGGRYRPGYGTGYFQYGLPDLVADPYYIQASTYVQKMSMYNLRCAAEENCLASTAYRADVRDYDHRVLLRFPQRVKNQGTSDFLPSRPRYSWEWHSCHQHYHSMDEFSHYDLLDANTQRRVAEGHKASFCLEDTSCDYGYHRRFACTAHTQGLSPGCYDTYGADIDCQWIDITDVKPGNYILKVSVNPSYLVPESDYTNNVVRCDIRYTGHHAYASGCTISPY
In short: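 IMR90 fibroblasts grown in MEM/10% FBS to 80% confluence, then 48-72 h in phenol-red-free 0.1% FBS medium. Conditioned medium concentrated 40-fold (10 kDa). LOX and LOXL2 separated on a 50 kDa filter in 6 M urea/borate, then diluted back to 1.2 M urea. Preincubated 30 min at 37 °C with compound; Amplex Red/HRP/putrescine readout every 2.5 min over 30 min.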

[2] = Stability in dog microsomes assessed as half life; assay type: ADME, Canis lupus familiaris, Microsome
Lysyl oxidase homolog 2 [3] = target: T3, Lysyl oxidase homolog 2 (Mus musculus, UniProt P58022); experiment: Inhibition of recombinant mouse C-terminal His-tagged LOLX2 (26-776 residues) expressed in mouse myeloma cells using putrescine as substrate preincubated with enzyme for 30 mins followed by substrate addition and measured every 2.5 mins for 30 mins by Amplex-Red oxidation assay
T3 sequence (P58022 whole entry): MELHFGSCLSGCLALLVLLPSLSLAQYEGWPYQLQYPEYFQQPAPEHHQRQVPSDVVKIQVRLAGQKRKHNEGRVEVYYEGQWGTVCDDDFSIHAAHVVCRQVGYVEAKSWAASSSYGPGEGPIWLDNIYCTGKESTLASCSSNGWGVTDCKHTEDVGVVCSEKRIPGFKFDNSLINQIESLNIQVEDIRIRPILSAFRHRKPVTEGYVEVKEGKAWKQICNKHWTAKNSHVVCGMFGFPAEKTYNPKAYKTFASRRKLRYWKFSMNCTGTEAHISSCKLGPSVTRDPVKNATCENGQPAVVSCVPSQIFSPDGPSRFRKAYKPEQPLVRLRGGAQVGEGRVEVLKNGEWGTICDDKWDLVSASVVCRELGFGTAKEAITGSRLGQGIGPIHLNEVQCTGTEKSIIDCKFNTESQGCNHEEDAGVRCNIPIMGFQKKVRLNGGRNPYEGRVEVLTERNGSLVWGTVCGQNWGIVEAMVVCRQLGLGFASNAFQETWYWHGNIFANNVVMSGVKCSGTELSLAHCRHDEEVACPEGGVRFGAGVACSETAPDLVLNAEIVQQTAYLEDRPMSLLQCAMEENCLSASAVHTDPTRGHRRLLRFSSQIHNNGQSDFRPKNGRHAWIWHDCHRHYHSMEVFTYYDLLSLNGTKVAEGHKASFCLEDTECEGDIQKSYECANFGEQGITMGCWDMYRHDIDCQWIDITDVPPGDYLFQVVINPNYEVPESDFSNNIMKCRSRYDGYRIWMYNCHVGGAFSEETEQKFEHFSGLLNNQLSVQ
In short: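 LOXL2 enzyme preincubated with compound for 30 min at 37 °C, then Amplex Red (120 µM) / HRP (1.5 U/mL) mix containing 5 mM putrescine added. Buffer: 1.2 M urea, 50 mM sodium borate, pH 8.2. H2O2 fluorescence (ex 565/em 590) read every 2.5 min for 30 min at 37 °C; BAPN 100 µM as positive control; n≥2.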

[4] = Oral bioavailability in rat; assay type: ADME, organism-based; conditions: in vivo

Row | IC50 (Lysyl oxidase homolog 2 [1]) [nM] | IC50 (Protein-lysine 6-oxidase) [nM] | half-life [2] [h] | IC50 (Lysyl oxidase homolog 2 [3]) [nM] | bioavailability [4] [%] | SMILES | Activity (Mus musculus)
1 | – | – | – | – | – | CCOC(=O)c1ccc2c(c1)c(-c1cccc(S(=O)(=O)N(C)C)c1)c(C)n2C/C(F)=C/CN.Cl | Non-Toxic
2 | 13 | 1260 | > 1.5 | 6 | < 1 | Cc1c(-c2cccc(S(=O)(=O)N(C)C)c2)c2cc(C(=O)O)ccc2n1C/C(F)=C/CN.Cl | –
